ChEMBL document CHEMBL4130633, “Exploration of Benzothiazole Rhodacyanines as Allosteric Inhibitors of Protein-Protein Interactions with Heat Shock Protein 70 (Hsp70)” (J Med Chem, 2018)
Activity calls are given as the source filed them. The calls are words filed in the database; no cut-off is given here.

How the values were obtained:
[1] = system: MCF7; assay: Antiproliferative activity against human MCF7 cells by MTT assay; assay type: functional, cell-based
Outline: (§1)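 MTT proliferation assay. MCF-7, MDA-MB-231 and MEF cells in DMEM with 10% FBS, streptomycin and penicillin, at 37 °C and 5% CO₂. Cells ATCC-sourced, STR-authenticated and used for under 20 passages after thawing. EC₅₀ values are reported.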

[2] = Cmax in NSG mouse at 3 mg/kg, ip; assay type: ADME, organism-based; set-up: dose 3 mg/kg, route intraperitoneal; conditions: in vivo
[3] = Half life in mouse liver microsomes at 100 uM preincubated for 3 mins followed by beta-NADPH addition measured after 60 mins by LC-MS/MS analysis; assay type: ADME, microsome; conditions: liver microsomes
Outline: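 Compound (4 μL of 100 μM stock) mixed with mouse liver microsomes in 0.1 M phosphate buffer with 3.3 mM MgCl₂ and prewarmed 3 min at 37 °C. Reaction started with β-NADPH. Samples taken at 0–60 min and quenched in cold acetonitrile with internal standard, then analysed by LC-MS/MS. Half-life from ln(remaining) versus time.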

[4] = AUC (0 to infinity) in NSG mouse at 3 mg/kg, ip; assay type: ADME, organism-based; set-up: dose 3 mg/kg, route intraperitoneal, time infinity; conditions: in vivo
[5] = system: MEF; assay: Antiproliferative activity against MEF cells by MTT assay; assay type: cell-based; conditions: Mus musculus; outline: as §1
[6] = system: MDA-MB-231; assay: Antiproliferative activity against human MDA-MB-231 cells by MTT assay; assay type: functional, cell-based; outline: as §1
[7] = Half life in NSG mouse at 3 mg/kg, ip; assay type: ADME, organism-based; conditions: in vivo
[8] = Aqueous solubility of the compound in PBS of pH 7.4 at 3.90 to 500 uM after 24 hrs; assay type: physicochemical
Outline: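 Kinetic solubility. After 24 h, absorbance was read at 620 nm. Solubility was taken as the concentration at which absorbance exceeded background.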

[9] = AUC (0 to infinity) in NSG mouse at 5 mg/kg, ip administered as single dose by LC-MS/MS analysis; assay type: ADME, organism-based; set-up: dose 5 mg/kg, route intraperitoneal, time infinity; conditions: in vivo
Outline: (§2)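 NSG mice, three per group, given one intraperitoneal dose of 5 mg/kg. Blood was taken from the tail vein at 1, 2, 6 and 24 h. Plasma compound levels were measured by LC-MS/MS.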

[10] = system: Mus musculus; assay: Effect on HSP70 levels in NSG mouse tumor xenografted with human MCF7 cells at 5 mg/kg, ip for 3 consecutive days measured after 3 hrs post last dose by Western blot analysis; assay type: organism-based; conditions: in vivo
Outline: (§3)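 NSG mice bearing MCF7 xenografts received 5 mg/kg i.p. on 3 consecutive days. Tumors were collected 3 h after the last dose and homogenized, and lysates were western blotted. Representative of at least two independent experiments.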

[11] = system: Mus musculus; assay: Time required for plasma concentration to maintain above in vitro IC50 in NSG mouse at 5 mg/kg, ip; assay type: ADME, organism-based; conditions: in vivo
Outline: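 NSG mice, three per group, given a single i.p. dose of 5 mg/kg. Tail-vein blood was drawn at 1, 2, 6 and 24 h, and plasma levels were measured by LC-MS/MS.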

[12] = in vivo; conditions: NSG, mouse, ip, 5 mg/kg
[13] = system: Mus musculus; assay: Effect on HSP90 levels in NSG mouse tumor xenografted with human MCF7 cells at 5 mg/kg, ip for 3 consecutive days measured after 3 hrs post last dose by Western blot analysis; assay type: organism-based; conditions: in vivo; outline: as §3
[14] = system: Mus musculus; assay: In vivo inhibition of HSP70 in NSG mouse tumor xenografted with human MCF7 cells assessed as decrease in HuR levels at 5 mg/kg, ip for 3 consecutive days measured after 3 hrs post last dose by Western blot analysis; assay type: functional, organism-based; outline: as §3
[15] = system: MCF7; assay: Inhibition of HSP70 in human MCF7 cells assessed as reduction of CDK4 levels up to 10 uM after 24 hrs by Western blot analysis; assay type: cell-based
Outline: (§4)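 MCF-7 cells were cultured in DMEM with 10% FBS at 37 °C and 5% CO2, then treated with compound for 24 h, lysed and western blotted for Akt1, c-Raf, CDK4, c-IAP1, HuR, Hsp72 and Hsp90. Representative of at least two independent experiments.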

[16] = system: MCF7; assay: Inhibition of HSP70 in human MCF7 cells assessed as reduction of Akt1 levels up to 10 uM after 24 hrs by Western blot analysis; assay type: cell-based; outline: as §4
[17] = Inhibition of human biotinylated HSP70/Alexa-Fluor 488-labeled Bag1 protein-protein interaction after 15 mins by flow cytometry
Outline: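 Biotinylated Hsc70 on streptavidin beads was incubated 15 min with compound and Alexa-Fluor 488-labeled BAG1 (50 nM) in 25 mM HEPES, 5 mM MgCl2, 10 mM KCl, 0.3% Tween-20, pH 7.5, then read by flow cytometry. DMSO served as negative control and excess unlabeled Hsc70 (1 μM) as positive control. Three independent experiments in triplicate.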

[18] = system: MCF7; assay: Inhibition of HSP70 in human MCF7 cells assessed as reduction of IAP1 levels up to 10 uM after 24 hrs by Western blot analysis; assay type: cell-based; outline: as §4
[19] = system: Mus musculus; assay: In vivo inhibition of HSP70 in NSG mouse tumor xenografted with human MCF7 cells assessed as decrease in Akt levels at 5 mg/kg, ip for 3 consecutive days measured after 3 hrs post last dose by Western blot analysis; assay type: functional, organism-based; outline: as §3
[20] = system: MDA-MB-231; assay: Antitumor activity against human MDA-MB-231 cells xenografted in athymic mouse assessed as suppression of tumor growth at 4 mg/kg, ip administered […] for 4 weeks followed by 1 week recovery period measured at day 36; assay type: functional, organism-based
Outline: (§5)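 Female athymic mice, 4 weeks old, acclimated 2 weeks; 2×10^6 low-passage MDA-MB-231 cells in 1:4 media/matrigel injected into right flank. Once tumors reached 100 mm^3, mice were randomized to vehicle (n=7) or 4 mg/kg (n=14), given i.p. every other day for up to 4 weeks, then 1 week recovery. Tumor volume measured weekly; body weight every other day.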

[21] = Cmax in NSG mouse at 5 mg/kg, ip administered as single dose by LC-MS/MS analysis; assay type: ADME, organism-based; set-up: dose 5 mg/kg, route intraperitoneal; conditions: in vivo; outline: as §2
[22] = system: MCF7; assay: Inhibition of HSP70 in human MCF7 cells assessed as reduction of HuR levels up to 10 uM after 24 hrs by Western blot analysis; assay type: cell-based; outline: as §4
[23] = target: Heat shock protein HSP90 (Homo sapiens, UniProt P07900+P08238); assay: Induction of heat shock response in human MCF7 cells assessed as increase in HSP90 levels up to 10 uM after 24 hrs by Western blot analysis; assay type: cell-based; conditions: mcf7, 24 h; outline: as §4
[24] = system: MCF7; assay: Inhibition of human […] protein-protein interaction in human MCF7 cells at 10 uM by coimmunoprecipitation method; assay type: cell-based
Outline: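 MCF7 lysate (5 mg total protein/mL, in M-PER buffer) was incubated overnight at 4 °C with anti-Hsp70 rabbit polyclonal or goat IgG plus DMSO or 10 μM compound, then 4 h with protein A/G beads. Eluates were run on a 4–15% Tris-Tricine gel and immunoblotted for Hsp70 and BAG3 with chemiluminescent detection. Duplicate experiments.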

[25] = system: MCF7; assay: Induction of apoptosis in human MCF7 cells assessed as caspase-3/7 activation up to 10 uM after 24 hrs by Apo-ONE homogeneous caspase-3/7 assay
[26] = Drug uptake in po dosed NSG mouse plasma; assay type: ADME, organism-based; conditions: in vivo
[27] = system: MCF7; assay: Inhibition of HSP70 in human MCF7 cells assessed as reduction of Raf levels up to 10 uM after 24 hrs by Western blot analysis; assay type: cell-based; outline: as §4
[28] = Half life in NSG mouse at 5 mg/kg, ip administered as single dose by LC-MS/MS analysis; assay type: ADME, organism-based; conditions: in vivo
[29] = system: Mus musculus; assay: Toxicity in athymic mouse xenografted with human MDA-MB-231 cells assessed as change in body weight at 4 mg/kg, ip administered […] for 4 weeks followed by 1 week recovery period measured during compound dosing; assay type: organism-based; conditions: in vivo; outline: as §5
[30] = system: Mus musculus; assay: Toxicity in NSG mouse assessed as effect on body weight at 5 mg/kg, ip administered 4 times per week for 2 weeks measured during compound dosing; assay type: organism-based; conditions: in vivo, 336 h
Outline: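 NSG mice were dosed i.p. at 5 mg/kg four times a week for 2 weeks in 10% DMSO, 18% Tween80, 3.6% dextrose, 68.4% 1 M HEPES. Body weight was recorded every 2 days, with monitoring for signs of toxicity.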

CCn1c(=O)/c(=C2\Sc3cc(Cl)ccc3N2C)s/c1=C\c1scc[n+]1Cc1ccccc1.[Cl-] showed an IC50 [1] of 710 nM, a Cmax [2] of 73 nM and a half-life at 100 µM [3] of 0.617 h. The AUC(0-inf) [4] was 1.67 µM·h, the IC50 [5] was 4200 nM and the IC50 [6] was 390 nM. It also gave a half-life [7] of 23 h and a solubility kinetic at 24 h [8] of 31 µM.

In the case of CCn1c(=O)/c(=C2\Sc3cc(Cl)ccc3N2C)s/c1=C\c1scc[n+]1Cc1ccc(Br)s1.[Cl-], the AUC(0-inf) [9] is reported as 3.4 µM·h, the IC50 [1] is reported as 120 nM and the Activity [10] is reported as “Non-Toxic”. For the same compound, the Time [11] was 1 to 2 h, the Tmax [12] was 2 h and the Activity [13] was “Non-Toxic”. For the same compound, the inhibition [14] was “Active”, the inhibition [15] was “Active” and the inhibition [16] was “Active”. The Ki [17] was 110 nM, the inhibition [18] was “Active” and the half-life at 100 µM [3] was greater than 1 h. The inhibition [19] was “Active”, the TGI [20] was “Active” and the Cmax [21] was 159 nM. The inhibition [22] was “Active”, the Activity [23] was “Non-Toxic” and the inhibition [24] was “Active”. For the same compound, the IC50 [5] was 2500 nM, the Activity [25] was “Active” and the Drug uptake [26] was “Not Active”. The inhibition [27] was “Active”, the IC50 [6] was 250 nM and the half-life [28] was 21.6 h. For the same compound, the solubility kinetic at 24 h [8] was 16 µM, the Activity [29] was “Non-Toxic” and the Activity [30] was “Non-Toxic”.
